Assay results published in ChEMBL document CHEMBL4334543, “Scaffold Hopping-Driven Optimization of 4-(Quinazolin-4-yl)-3,4-dihydroquinoxalin-2(1H)-ones as Novel Tubulin Inhibitors” (ACS Med Chem Lett, 2020).
Values after ≈ are worked out from the molar mass of the structure shown. Active and inactive are the calls of the source. The calls are words filed in the database; no cut-off is given here.

Experiments:
[1] = tested on: MDA-MB-231; experiment: Antiproliferative activity against human MDA-MB-231 cells assessed as reduction in cell viability incubated for 72 hrs by SRB assay; type: functional; details: MDA-MB-231, 72 h
Method in brief: (§1)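 Sulforhodamine B assay across a human tumor cell line panel, with CA-4 run in parallel as positive control. GI50 is the concentration giving 50% growth inhibition, read from dose–response curves. Values are mean ± SD of at least three independent experiments.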

[2] = tested on: KB; experiment: Antiproliferative activity against human KB cells assessed as reduction in cell viability incubated for 72 hrs by SRB assay; type: functional; method in brief: as §1
[3] = tested on: MCF7; experiment: Antiproliferative activity against human MCF7 cells assessed as reduction in cell viability incubated for 72 hrs by SRB assay; type: functional; details: MCF7, 72 h; method in brief: as §1
[4] = tested on: A549; experiment: Antiproliferative activity against human A549 cells assessed as reduction in cell viability incubated for 72 hrs by SRB assay; type: functional; details: A549, 72 h; method in brief: as §1
[5] = Antiproliferative activity against human KBVIN cells assessed as reduction in cell viability incubated for 72 hrs by SRB assay; type: functional; method in brief: as §1
[6] = Solubility of compound at pH 7.4 incubated for 4 hrs by HPLC-UV analysis; type: physicochemical; details: buffer
[7] = Potency index, ratio of GI50 of paclitaxel to GI50 of compound for antiproliferative activity against human KBVIN cells assessed as reduction in cell viability incubated for 72 hrs by SRB assay; type: functional
[8] = tested on: MDA-MB-231; experiment: Inhibition of tubulin polymerization in human MDA-MB-231 cells at 3 times of antiproliferative IC50 incubated for 24 hrs by DAPI staining based confocal fluorescence microscopy; type: functional, cell-based
Method in brief: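 Cells were fixed in 4% PFA/PBS, immunostained for α-tubulin and counterstained with DAPI. Microtubule networks were imaged by confocal fluorescence microscopy as projections of 15–20 confocal images.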

[9] = tested on: MDA-MB-231; experiment: Cell cycle arrest in human MDA-MB-231 cells assessed as increase in accumulation of G2/M phase at 3 times of antiproliferative IC50 incubated for 24 hrs by propidium iodide based flow cytometry; type: functional
Method in brief: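 Cells were fixed in EtOH, stained with propidium iodide in the presence of RNase, and analysed by flow cytometry. Cell count was plotted against linear PI fluorescence.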

[10] = Lipophilicity, logP of compound incubated for 24 hrs with stirrer and measured after overnight by HPLC-UV analysis; type: physicochemical

| SMILES | GI50 [1] | GI50 [2] | GI50 [3] | GI50 [4] | solubility at 4 h [6] | logP at 24 h [10] | GI50 [5] | RatioGI50 [7] | inhibition [8] | Activity [9] |
| --- | --- | --- | --- | --- | --- | --- | --- | --- | --- | --- |
| COc1ccc2c(c1)NC(=O)CN2c1nccc2nccnc12 | 915 nM | 777 nM | 908 nM | 617 nM | – | – | 638 nM | – | – | – |
| COc1ccc2c(c1)NC(=O)CN2c1nccc2c1NC=CN2 | > 40000 nM | > 40000 nM | > 40000 nM | > 40000 nM | – | – | > 40000 nM | – | – | – |
| COc1ccc2c(c1)NC(=O)CN2c1nc(NCCCO)nc2cc(OC)c(OC)cc12 | 820 nM | 516 nM | 950 nM | 997 nM | – | – | > 10000 nM | – | – | – |
| COc1ccc2c(c1)NC(=O)CN2c1ncnc2ncccc12 | 2290 nM | 480 nM | 1200 nM | 566 nM | – | – | 650 nM | – | – | Active |
| COc1ccc2c(c1)C(=O)NCCN2c1nc(C)nc2ccccc12 | > 2000 nM | > 2000 nM | > 2000 nM | > 2000 nM | – | – | > 2000 nM | – | – | – |
| COc1ccc2c(c1)NC(=O)CCCCN2c1nc(C)nc2ccccc12 | > 10000 nM | > 10000 nM | > 10000 nM | > 10000 nM | – | – | > 10000 nM | – | – | – |
| COc1ccc2c(c1)NC(=O)CCCN2c1nc(C)nc2ccccc12 | 9700 nM | 5700 nM | 10500 nM | 5900 nM | – | – | 5560 nM | – | – | – |

These reach a lower GI50 [1]. Values come first.

| GI50 [1] | GI50 [2] | GI50 [3] | GI50 [4] | solubility at 4 h [6] | logP at 24 h [10] | SMILES | GI50 [5] | RatioGI50 [7] | inhibition [8] | Activity [9] |
| --- | --- | --- | --- | --- | --- | --- | --- | --- | --- | --- |
| 5.2 nM | 4.1 nM | 8.3 nM | 2.4 nM | – | – | CC(=O)O[C@H]1C(=O)[C@@]2(C)[C@H]([C@H](OC(=O)c3ccccc3)[C@]3(O)C[C@H](OC(=O)[C@H](O)[C@@H](NC(=O)c4ccccc4)c4ccccc4)C(C)=C1C3(C)C)[C@]1(OC(C)=O)CO[C@@H]1C[C@@H]2O [PACLITAXEL] | 1960 nM | – | – | – |
| 8 nM | 4.6 nM | – | 5.4 nM | 10.9 µg/mL (≈ 34.1 µM) | 2.96 | COc1ccc2c(c1)NC(=O)CN2c1cc(C)nc2ccccc12 | 4.8 nM | 340 | Active | Active |
| 9.6 nM | 5 nM | 9.4 nM | 5.5 nM | – | – | COc1ccc2c(c1)NC(=O)CN2c1ncnc2ccc(Br)cc12 | 5 nM | 340 | – | Active |
| 74 nM | 51 nM | 84 nM | 54 nM | – | – | CNc1nc(N2CC(=O)Nc3cc(OC)ccc32)c2cc(OC)c(OC)cc2n1 | 506 nM | – | – | Active |
| 7.7 nM | 5.6 nM | 8.4 nM | 5.3 nM | – | – | COc1ccc2c(c1)NC(=O)CN2c1nc(Cl)nc2cccnc12 | 5.7 nM | 340 | – | Active |
| 95 nM | 725 nM | 933 nM | 838 nM | – | – | COc1ccc2c(c1)NC(=O)CCN2c1nc(C)nc2ccccc12 | 696 nM | – | – | Active |
| 760 nM | 506 nM | 968 nM | 544 nM | – | – | COc1ccc2c(c1)NC(=O)CN2c1nc(OC)nc2cc(OC)c(OC)cc12 | 919 nM | – | – | Active |
| 8.2 nM | 3.6 nM | 84 nM | 5.5 nM | – | – | COc1ccc(/C=C\c2cc(OC)c(OC)c(OC)c2)cc1O [COMBRETASTATIN A4] | 3.8 nM | – | Active | Active |
| 76 nM | 45 nM | 82 nM | 50 nM | – | – | COc1ccc2c(c1)NC(=O)CN2c1nc(Cl)nc2cc(OC)c(OC)cc12 | 65 nM | – | – | Active |
